The values that follow come from paper PMC12475083 (Scientific Reports, 2025).

Molecules are shown by their SMILES. Like-named read-outs stand apart in the source and are kept apart here. Bounds are passed on as bounds.

One assay addresses T1, drHDAC10 (Danio rerio, UniProt F1QCV2).
T1 sequence (F1QCV2 1-675): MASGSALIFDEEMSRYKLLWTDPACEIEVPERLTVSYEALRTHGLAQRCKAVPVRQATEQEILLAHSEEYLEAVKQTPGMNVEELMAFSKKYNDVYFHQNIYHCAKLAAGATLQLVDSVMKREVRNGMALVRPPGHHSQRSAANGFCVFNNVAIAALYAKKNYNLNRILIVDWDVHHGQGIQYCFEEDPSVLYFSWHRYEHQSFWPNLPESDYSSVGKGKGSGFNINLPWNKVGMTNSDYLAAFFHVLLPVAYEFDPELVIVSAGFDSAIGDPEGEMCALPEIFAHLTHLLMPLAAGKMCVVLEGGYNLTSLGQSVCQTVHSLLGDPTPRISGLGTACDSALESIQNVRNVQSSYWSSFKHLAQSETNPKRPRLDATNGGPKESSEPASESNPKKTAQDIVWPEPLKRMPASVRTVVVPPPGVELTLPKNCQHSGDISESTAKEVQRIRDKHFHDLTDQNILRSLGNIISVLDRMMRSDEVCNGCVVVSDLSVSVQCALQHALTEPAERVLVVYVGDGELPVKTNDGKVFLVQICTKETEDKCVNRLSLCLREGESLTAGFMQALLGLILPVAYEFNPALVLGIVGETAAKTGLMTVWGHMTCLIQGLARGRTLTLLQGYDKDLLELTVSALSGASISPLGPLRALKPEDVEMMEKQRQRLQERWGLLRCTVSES
In words: Enzymatic in vitro HDAC10 inhibition assay. The class given is biochemical, zebrafish. In a few lines: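 Recombinant wild-type drHDAC10 (5 nM final) was preincubated 5 min with test compound at various concentrations in 20 mM HEPES pH 7.4 with 0.5 mg/mL BSA. The reaction was started with 50 µM Ac-spermidine-AMC and incubated 25 min at 25 °C. A stop solution containing 16 mM NDA derivatized the released primary amine. Fluorescence was read at λex 330 nm and λem 390 nm.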

Another assay addresses hHDAC1 (Homo sapiens, UniProt Q13547). In words: biochemical. The settings on record: for hHDAC1 % @1 µM: inhibitor at 1 µM; for hHDAC1 % @10 µM: inhibitor at 10 µM. The class given is biochemical.
For the next assay, the target named is T2, hHDAC6 (Homo sapiens, UniProt Q9UBN7).
T2 sequence (Q9UBN7 1-1215): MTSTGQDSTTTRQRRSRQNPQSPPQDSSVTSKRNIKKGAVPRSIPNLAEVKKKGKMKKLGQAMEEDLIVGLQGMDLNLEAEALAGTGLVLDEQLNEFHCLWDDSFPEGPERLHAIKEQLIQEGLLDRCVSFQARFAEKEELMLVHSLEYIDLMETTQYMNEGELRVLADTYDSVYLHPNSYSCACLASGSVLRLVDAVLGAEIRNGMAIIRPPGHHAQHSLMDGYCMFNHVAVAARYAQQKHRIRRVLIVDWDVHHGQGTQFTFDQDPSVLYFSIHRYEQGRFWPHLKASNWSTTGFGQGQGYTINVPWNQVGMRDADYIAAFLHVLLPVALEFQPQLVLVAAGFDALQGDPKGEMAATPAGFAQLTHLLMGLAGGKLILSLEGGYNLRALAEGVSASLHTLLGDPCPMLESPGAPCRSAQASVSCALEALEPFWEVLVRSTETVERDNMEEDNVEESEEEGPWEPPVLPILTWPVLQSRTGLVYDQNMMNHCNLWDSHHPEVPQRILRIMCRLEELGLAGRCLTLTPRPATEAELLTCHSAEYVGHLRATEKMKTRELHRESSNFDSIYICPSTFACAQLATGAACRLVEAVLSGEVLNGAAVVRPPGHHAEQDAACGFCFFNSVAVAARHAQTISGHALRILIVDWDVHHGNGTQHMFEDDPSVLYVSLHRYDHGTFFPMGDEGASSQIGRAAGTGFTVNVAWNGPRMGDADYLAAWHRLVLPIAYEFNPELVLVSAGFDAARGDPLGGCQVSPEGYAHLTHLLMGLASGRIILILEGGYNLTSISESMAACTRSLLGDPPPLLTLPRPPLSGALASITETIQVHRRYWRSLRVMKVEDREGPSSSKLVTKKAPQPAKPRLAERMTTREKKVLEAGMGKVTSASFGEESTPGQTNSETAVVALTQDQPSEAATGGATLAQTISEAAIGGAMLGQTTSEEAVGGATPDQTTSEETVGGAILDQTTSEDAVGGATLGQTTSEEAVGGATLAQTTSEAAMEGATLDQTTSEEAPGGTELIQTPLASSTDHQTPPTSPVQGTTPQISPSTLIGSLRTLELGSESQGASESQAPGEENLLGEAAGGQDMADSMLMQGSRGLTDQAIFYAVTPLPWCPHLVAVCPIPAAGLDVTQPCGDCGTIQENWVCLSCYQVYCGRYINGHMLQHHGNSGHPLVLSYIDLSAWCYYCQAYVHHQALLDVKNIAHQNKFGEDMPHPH
In words: biochemical.

The target in a further assay is T3, hHDAC8 (Homo sapiens, UniProt Q9BY41).
T3 sequence (Q9BY41 1-377): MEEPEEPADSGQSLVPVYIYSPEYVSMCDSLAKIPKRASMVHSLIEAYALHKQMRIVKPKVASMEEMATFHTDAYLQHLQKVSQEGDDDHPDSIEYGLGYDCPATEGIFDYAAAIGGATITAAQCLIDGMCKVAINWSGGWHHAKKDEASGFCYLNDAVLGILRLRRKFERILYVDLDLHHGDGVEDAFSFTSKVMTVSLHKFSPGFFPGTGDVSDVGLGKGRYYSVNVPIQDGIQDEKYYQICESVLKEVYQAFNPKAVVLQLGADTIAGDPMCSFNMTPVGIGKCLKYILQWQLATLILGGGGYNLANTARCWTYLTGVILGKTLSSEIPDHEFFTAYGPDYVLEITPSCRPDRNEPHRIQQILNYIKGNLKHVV
In words: biochemical. In kind it is biochemical. The settings on record: for hHDAC8 % @1 µM: inhibitor at 1 µM; for hHDAC8 % @10 µM: inhibitor at 10 µM.

For another assay, the system named is SK-MEL (melanoma). In words: Cytotoxicity, WST-8 cell viability. In kind it is cell-based, human. The settings on record: Homo sapiens, 48 h, read-out: Cancer cell lines IC50 SK-MEL. In a few lines: (§1)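 Cells were seeded at 10,000 cells/well and grown for 24 h. Test compounds were dissolved in DMSO, diluted in medium and added at 80, 40, 20 and 10 µM. Cells were then incubated for 48 h. Viability was read with WST-8 plus 1-methoxy PMS as formazan absorbance at 450 nm. Controls were doxorubicin (positive) and 0.25% DMSO (vehicle). IC50 came from concentration-response curves, mean ± SD (n = 3).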

The next assay has as its system KB (epidermal carcinoma). The assay can be described thus: Cytotoxicity, WST-8 cell viability. The class given is cell-based, human. The settings on record: Homo sapiens, 48 h, read-out: Cancer cell lines IC50 KB. In a few lines:
as §1

Assay [1] relates to BT-549 (breast carcinoma). The assay can be described thus: Cytotoxicity, WST-8 cell viability. The settings on record: Homo sapiens, BT-549, 48 h, read-out: Cancer cell lines IC50 BT-549. The class given is cell-based, human. In a few lines:
as §1

Assay [2] has as its system SK-OV-3 (ovarian carcinoma). The assay can be described thus: Cytotoxicity, WST-8 cell viability. In kind it is cell-based, human. The settings on record: Homo sapiens, SK-OV-3, 48 h, read-out: Cancer cell lines IC50 SK-OV-3. In a few lines: as §1
For a further assay, the system named is Vero kidney cells. In words: Cytotoxicity, WST-8 cell viability, non-cancer kidney cells. In kind it is cell-based. The settings on record: Chlorocebus sabaeus, Vero, 48 h, read-out: Kidney cells IC50 Vero. In a few lines: as §1

Sequence of hHDAC1 (Q13547 whole entry): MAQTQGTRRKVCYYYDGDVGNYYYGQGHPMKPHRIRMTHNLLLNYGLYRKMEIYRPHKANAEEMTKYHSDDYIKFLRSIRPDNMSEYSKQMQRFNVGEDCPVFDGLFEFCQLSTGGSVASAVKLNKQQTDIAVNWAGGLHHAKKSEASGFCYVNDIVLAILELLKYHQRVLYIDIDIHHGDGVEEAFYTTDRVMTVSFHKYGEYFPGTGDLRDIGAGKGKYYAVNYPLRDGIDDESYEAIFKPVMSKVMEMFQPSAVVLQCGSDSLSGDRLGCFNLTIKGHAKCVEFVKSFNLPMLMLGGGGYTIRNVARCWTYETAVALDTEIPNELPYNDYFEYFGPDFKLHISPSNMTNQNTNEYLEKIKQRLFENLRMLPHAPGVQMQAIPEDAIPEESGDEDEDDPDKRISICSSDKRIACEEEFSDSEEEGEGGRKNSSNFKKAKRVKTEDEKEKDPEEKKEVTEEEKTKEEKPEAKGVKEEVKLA

Turning to `O=C(NO)c1ccc(CNCc2c[nH]c3ccccc23)cc1` [Compound 2a, 4-((((1H-indol-3-yl)methyl)amino)methyl)-N-hydroxybenzamide], the IC50 against drHDAC10 was 0.00041 ± 2e-05 µM; against hHDAC1, 4.5 ± 0.2 µM; at hHDAC6, 0.037 ± 0.002 µM; against hHDAC8, 0.35 ± 0.02 µM; in the assay with SK-MEL (melanoma), greater than 80 µM; with KB (epidermal carcinoma) it was 72.8 ± 2.4 µM. Moreover, the IC50 in assay [1] is greater than 80 µM; in [2], 61 ± 14.4 µM; in the assay on Vero kidney cells, 62.6 ± 2.39 µM. For the same molecule, the “selectivity of HDAC10 over HDAC6” value at drHDAC10 (ratio of HDAC6 to HDAC10 IC50) was “approximately 90 fold”.
In the case of `O=C(NO)c1ccc(N2CCN(Cc3c[nH]c4ccccc34)CC2)cc1` [Compound 2b, 4-(4-((1H-indol-3-yl)methyl)piperazin-1-yl)-N-hydroxybenzamide], the IC50 against drHDAC10 was 0.002 ± 0.0001 µM; against hHDAC6 it was 0.073 ± 0.003 µM; on hHDAC8, 0.074 ± 0.006 µM; with SK-MEL (melanoma), 26 ± 3.62 µM; in the assay on KB (epidermal carcinoma), 12.1 ± 1.41 µM; in [1], 16.8 ± 3.63 µM. Further, the IC50 stood at 11.4 ± 4.04 µM in [2] and 5.99 ± 0.4 µM in the assay with Vero kidney cells. The “hHDAC1 % @1 µM” value on hHDAC1 came to 48.4%. For the same molecule, the “hHDAC1 % @10 µM” value on hHDAC1 amounted to 90.6%.
Regarding `Cc1ccc(S(=O)(=O)n2cc(CNc3ccc(C(=O)NO)cc3)c3ccccc32)cc1` [Compound 2d, N-hydroxy-4-(((1-tosyl-1H-indol-3-yl)methyl)amino)benzamide], the IC50 at drHDAC10 was found to be 0.29 ± 0.06 µM; against hHDAC6 it was 0.053 ± 0.005 µM; in the assay on SK-MEL (melanoma) it was 8.38 ± 2.11 µM; in the assay on KB (epidermal carcinoma), 13.3 ± 0.33 µM; in assay [1], 11.4 ± 0.16 µM; in assay [2] it was 12.6 ± 0.98 µM. Further, the IC50 in the assay on Vero kidney cells was 50.5 ± 9.74 µM. In addition, the “hHDAC1 % @1 µM” value at hHDAC1 stood at 1.3%. Besides, the “hHDAC1 % @10 µM” value on hHDAC1 is listed as 38.9%. Besides, the “hHDAC8 % @1 µM” value at hHDAC8 was 49.2%. Further, on hHDAC8, the “hHDAC8 % @10 µM” value turned out to be 98.9%.
Consider `Cc1ccc(S(=O)(=O)n2cc(CN3CCN(c4ccc(C(=O)NO)cc4)CC3)c3ccccc32)cc1` [Compound 2e, N-hydroxy-4-(4-((1-tosyl-1H-indol-3-yl)methyl)piperazin-1-yl)benzamide], for which the IC50 on drHDAC10 was 0.075 ± 0.012 µM; with SK-MEL (melanoma), 8.82 ± 0.7 µM; in the assay on KB (epidermal carcinoma) it was 10 ± 0.7 µM; in assay [1] it was 9.71 ± 0.28 µM; in assay [2] it was 8.62 ± 0.42 µM; in the assay on Vero kidney cells it was 13.2 ± 1.82 µM. In addition, the “decrease in HDAC10 activity compared to unsubstituted counterpart compound 2b” value on drHDAC10 (tosyl analogue vs compound 2b) is roughly 38 fold. Moreover, at hHDAC1, the “hHDAC1 % @1 µM” value came to 7.3%. Besides, on hHDAC1, the “hHDAC1 % @10 µM” value turned out to be 67.2%. Also, the “hHDAC6 % @1 µM” value on hHDAC6 (inhibitor at 1 µM) is reported as 35.3%. Also, on hHDAC6 (inhibitor at 10 µM), the “hHDAC6 % @10 µM” value turned out to be 95%. In addition, on hHDAC8, the “hHDAC8 % @1 µM” value is 26.9%. The “hHDAC8 % @10 µM” value on hHDAC8 was 87.9%.
For `O=C(NO)c1ccc(NCc2cnc3ccccc3c2)cc1` [Compound 2f, N-hydroxy-4-((quinolin-3-ylmethyl)amino)benzamide], the IC50 at drHDAC10 worked out at 0.11 ± 0.01 µM; against hHDAC6, 0.0025 ± 0.0003 µM; against hHDAC8, 0.21 ± 0.01 µM; in the assay with SK-MEL (melanoma), 15.2 ± 1.21 µM; in the assay with KB (epidermal carcinoma) it was 9.72 ± 0.73 µM; in assay [1], 14.8 ± 2.65 µM. Further, the IC50 in [2] stood at 10.9 ± 2.89 µM; with Vero kidney cells it was 3.92 ± 0.24 µM.
Turning to `O=C(NO)c1ccc(N2CCN(Cc3cnc4ccccc4c3)CC2)cc1` [Compound 2g, N-hydroxy-4-{4-[(quinolin-3-yl)methyl]piperazin-1-yl}benzamide], the IC50 at drHDAC10 (read-out: IC50 drHDAC10 ± SD, zebrafish HDAC10, recombinant wild type) was 0.011 ± 0.001 µM; at hHDAC6 (read-out: hHDAC6 IC50, recombinant human HDAC6) it was 0.13 ± 0.01 µM; at hHDAC8 (read-out: hHDAC8 IC50, recombinant human HDAC8), 0.3 ± 0.02 µM; in the assay with SK-MEL (melanoma), greater than 69 µM; in the assay with KB (epidermal carcinoma) it was greater than 69 µM; in [1], greater than 69 µM. Moreover, the IC50 in [2] is greater than 69 µM; in the assay on Vero kidney cells, 51 ± 1.95 µM. Moreover, the “hHDAC1 % @1 µM” value at hHDAC1 is given as 32.1%. For the same molecule, the “hHDAC1 % @10 µM” value at hHDAC1 was 79.4%.
On to `COc1cccc2c1C(=O)c1c(O)c3c(c(O)c1C2=O)C[C@@](O)(C(=O)CO)C[C@@H]3O[C@H]1C[C@H](N)[C@H](O)[C@H](C)O1` [Doxorubicin, reference compound], for which the IC50 is 2.52 µM with SK-MEL (melanoma); 2.3 µM with KB (epidermal carcinoma); 3.44 µM in [1]; 2.01 µM in assay [2]; greater than 11 µM in the assay with Vero kidney cells.
Turning to `CN1CCc2c(c3ccccc3n2Cc2ccc(C(=O)NO)cc2)C1` [Tubastatin A, reference compound], the IC50 against drHDAC10 came to 0.05 ± 0.003 µM. On hHDAC1, the “hHDAC1 % @1 µM” value was 7.6% and the “hHDAC1 % @10 µM” value is given as 29.9%. Besides, at hHDAC8, the “hHDAC8 % @1 µM” value was 46.4% and the “hHDAC8 % @10 µM” value amounted to 84%.
